The text below walks through data of ChEMBL document CHEMBL3751733, “Synergistic Antifungal Meroterpenes and Dioxolanone Derivatives from the Endophytic Fungus Guignardia sp” (J Nat Prod, 2015).

Values after ≈ are worked out from the molar mass of the structure shown. Active and inactive are the calls of the source. The rule behind the calls is not given here.

Data set [1] relates to Candida albicans. The data set can be described thus: Antibiofilm activity against Candida albicans ATCC 24433 after 24 hrs by XTT-based colorimetric assay. It counts as functional. Particulars: ATCC 24433, 24 h. In short, it runs like this:
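XTT assay: YPD overnight culture, PBS-washed, 1.0 × 10^6 cfu/mL in RPMI-1640/MOPS; biofilms formed at 37 °C for 24 h, washed, then treated 24 h at 37 °C; 0.5 mg/mL XTT for 2 h, read at 490 nm. MIC = lowest concentration giving ≥80% reduction in XTT signal.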
On the technique in general: Tetrazolium assays rely on reduction of a dye to a coloured formazan, in cell work by metabolically active cells.

In data set [2] the test system is Bacillus subtilis. The data set can be described thus: Antibacterial activity against Bacillus subtilis ATCC 6633 by broth microdilution method. It counts as functional. The essentials:
(§1)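 Broth microdilution in 96-well plates; MIC read by comparing OD with the growth control; amoxicillin and streptomycin as positive controls.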

Data set [3] concerns Candida albicans. The data set can be described thus: Synergistic antibiofilm activity against Candida albicans ATCC 24433 assessed as fractional inhibition concentration index after 24 hrs in presence of fluconazole checkerboard assay. It counts as functional. The essentials: (§2)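 Preformed biofilms (1.0 × 10^6 cfu/mL in RPMI-1640/MOPS, 37 °C, 24 h) treated 24 h at 37 °C in a checkerboard: compounds 160 to 5 μg/mL, fluconazole 500 to 8 μg/mL. Read by 0.5 mg/mL XTT for 2 h at 490 nm, ≥80% reduction as endpoint; FICI calculated.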

Data set [4] has as its system Candida albicans. As to the kind of experiment: Synergistic antibiofilm activity against Candida albicans ATCC 24433 assessed as fractional inhibition concentration ratio after 24 hrs in presence of fluconazole by checkerboard assay. It counts as functional. In short, it runs like this:
as §2

The test system of data set [5] is MCF7. As to the kind of experiment: Cytotoxicity against human MCF7 cells by MTT assay. It counts as cell-based. In short, it runs like this: (§3)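 MTT assay with cisplatin as positive control.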
Data set [6] relates to Candida albicans. As to the kind of experiment: Antifungal activity against Candida albicans ATCC 24433 assessed as fractional inhibition concentration index in presence of fluconazole by checkerboard assay. It counts as functional. The essentials:
(§4)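 Checkerboard in RPMI-1640/MOPS, inoculum 1.0 × 10^4 cfu/mL, 35 °C, 24 h, OD 595 nm. Compound 25 to 0.8 μg/mL against fluconazole 4.0 to 0.0078 μg/mL. MIC = concentrations giving ≥80% growth reduction. FICI ≤ 0.5 counts as synergy; values compared at fluconazole 0.031 μg/mL.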

Data set [7] concerns HepG2. The data set can be described thus: Cytotoxicity against human HepG2 cells by MTT assay. The data set is classed as cell-based. The essentials: as §3
Data set [8] has as its system Candida albicans. As to the kind of experiment: Potentiation of antifungal activity of fluconazole against Candida albicans ATCC 24433 by checkerboard assay. The data set is classed as functional. In short, it runs like this:
as §4

Data set [9] has as its system Escherichia coli. As to the kind of experiment: Antibacterial activity against Escherichia coli ATCC 25922 by broth microdilution method. It counts as functional. In short, it runs like this: as §1
(Dilution methods test growth across graded concentrations, often in twofold steps.)

Data set [10] has as its system Staphylococcus aureus. As to the kind of experiment: Antibacterial activity against Staphylococcus aureus ATCC 25923 by broth microdilution method. The data set is classed as functional. The essentials: as §1
The subject of data set [11] is Candida albicans. As to the kind of experiment: Antifungal activity against Candida albicans ATCC 24433 assessed as growth inhibition after 24 hrs by broth microdilution assay. The data set is classed as functional. The conditions noted are these: ATCC 24433, 24 h. The essentials: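 Broth microdilution: 24-h colonies suspended in 0.85% saline, diluted in RPMI-1640 with MOPS to 1.0 × 10^4 cfu/mL final, mixed 1:1 with sample; 35 °C, 24 h; OD 595 nm. MIC = lowest concentration giving 80% growth reduction. Fluconazole positive control; SD from three independent experiments.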

In data set [12] the test system is U2OS. The data set can be described thus: Cytotoxicity against human U2OS cells by MTT assay. The data set is classed as cell-based. In short, it runs like this:
as §3

Data set [13] concerns Candida albicans. The data set can be described thus: Synergistic antibiofilm activity against Candida albicans ATCC 24433 assessed as reduction in biofilm formation at 40 to 80 ug/ml in presence of 63 ug/ml fluconazole by scanning electron microscopic analysis. The data set is classed as functional, organism-based. The essentials:
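Biofilms grown 24 h at 37 °C on poly-L-lysine-treated glass coverslips from 1.0 × 10^6 cfu/mL, washed, then exposed 24 h to compound plus fluconazole; fixed in 2.5% glutaraldehyde (0.2 M PBS, pH 7.2) and 1% osmium, ethanol-dehydrated, critical-point dried, gold-coated; SEM at 10 kV.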

The test system of data set [14] is Pseudomonas aeruginosa. As to the kind of experiment: Antibacterial activity against Pseudomonas aeruginosa ATCC 9027 by broth microdilution method. It counts as functional. In short, it runs like this: as §1
The subject of data set [15] is Candida albicans. The data set can be described thus: Antifungal activity against Candida albicans ATCC 24433 assessed as synergistic growth inhibition after 24 hrs in presence of fluconazole by broth microdilution assay. The data set is classed as functional. The conditions noted are these: ATCC 24433, 24 h. In short, it runs like this:
as §4

Data set [16] has as its system Candida albicans. As to the kind of experiment: Antibiofilm activity against Candida albicans ATCC 24433 after 24 hrs in presence of fluconazole by XTT-based colorimetric assay. The data set is classed as functional. The conditions noted are these: ATCC 24433, 24 h. In short, it runs like this: as §2
For data set [17], the system named is Candida albicans. The data set can be described thus: Antifungal activity against Candida albicans ATCC 24433 assessed as fractional inhibition concentration ratio in presence of fluconazole by checkerboard assay. It counts as functional. The essentials: as §4
In data set [18] the test system is Candida albicans. As to the kind of experiment: Antibiofilm activity against Candida albicans ATCC 24433 at 1000 ug/ml after 24 hrs by XTT-based colorimetric assay. It counts as functional, organism-based. In short, it runs like this: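 Biofilms grown from overnight YPD cells, PBS-washed and resuspended to 1.0 × 10^6 cfu/mL in RPMI-1640 plus MOPS, 37 °C for 24 h. After three PBS washes, treated a further 24 h at 37 °C. Then 0.5 mg/mL XTT for 2 h, read at 490 nm. MIC taken as the lowest concentration giving ≥80% reduction in XTT reduction.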

The test system of data set [19] is Candida albicans. The data set can be described thus: Antibiofilm activity against Candida albicans ATCC 24433 at 1000 ug/ml after 24 hrs by scanning electron microscopic analysis. The data set is classed as functional, organism-based. The essentials:
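Biofilms grown from 1.0 × 10^6 cfu/mL suspensions on poly-L-lysine-treated glass coverslips, 37 °C for 24 h. PBS-washed three times, then exposed to drug for another 24 h. Fixed overnight in 2.5% glutaraldehyde in 0.2 M PBS (pH 7.2), then 1% osmium for 2 h. Ethanol-dehydrated, critical-point dried, gold-coated, and imaged by SEM at high vacuum, 10 kV.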

Turning to `C[C@@]12CC[C@@H]([C@](C)(O)CO)[C@@H]1CC1=C(O2)[C@@H]2C[C@@](O)(CO2)C1=O`, the MIC80 in data set [1] is above 200 µg/mL; in [11], 57.3 µg/mL (≈ 177 µM); in data set [15] it was 6.3 µg/mL; in data set [16], 40 µg/mL. Besides, the MIC (usually the lowest concentration that inhibits growth of the organism) was above 100 µg/mL in data set [2], 78 µg/mL (≈ 240 µM) in data set [9], 79.2 µg/mL (≈ 244 µM) in [10] and above 100 µg/mL in data set [14]. Also, the “fractional inhibitory concentration index (FICI)” value in data set [3] is recorded as below 0.31; in [6] it was 0.23. Also, the Ratio in [4] is below 0.25; in [17] it was 0.11. The Activity entry in data set [5], in data set [7] and in [12] was “Non-toxic” in each case. In data set [8], the “fold change (FC)” value is above 16. Further, the result in data set [13] was Active.

As to `OC(Cn1cncn1)(Cn1cncn1)c1ccc(F)cc1F` [FLUCONAZOLE], the values for the MIC80 in [1] and in data set [11] were above 1000 µg/mL and 0.25 µg/mL (≈ 0.816 µM), respectively. In addition, the outcome in data set [18] and in data set [19] was inactive.

With `C=C(C)[C@@H]1[C@H](O)C[C@@]2(C)OC3=C(C[C@@H]12)C(=O)[C@]1(O)CO[C@H]3C1`, the MIC80 in data set [1] is above 200 µg/mL; in data set [11], above 100 µg/mL; in data set [15] it was 25 µg/mL; in data set [16], 40 µg/mL. In addition, the MIC worked out at 73.5 µg/mL (≈ 240 µM) in [2], 88.3 µg/mL (≈ 288 µM) in [9], 73.6 µg/mL (≈ 240 µM) in data set [10] and 53.2 µg/mL (≈ 174 µM) in [14]. The “fractional inhibitory concentration index (FICI)” value in data set [3] is reported as below 0.31; in data set [6], below 0.38. Also, the Ratio in data set [4] and in [17] was below 0.25 in each case. The Activity result in data set [5], in [7] and in data set [12] was “Non-toxic” throughout. The “fold change (FC)” value in data set [8] was above 16.
